Assay results pooled from the literature.
Each line is one published result; the experiments were not run side by side.
Target: LIM domain kinase 2 (LIMK2, Homo sapiens, UniProt P53671)

SMILES	read-out	method	concentration	remaining binding [%]
O=S(=O)(NC1CCC(c2cc(F)ccc2F)(S(=O)(=O)c2ccc(Cl)cc2)CC1)C(F)(F)F (stereo not shown)	cell-free assay	competition with immobilised ligand	1 µM	87
N[C@H]1CCN(c2nccc(-c3cnn4ncccc34)n2)C1	binding	–	1 µM	100
COc1cnc(Nc2cccc(S(N)(=O)=O)c2)nc1N1CCN(c2ccccc2)C(=O)C1	binding	competition with immobilised ligand	1 µM	100
COc1ccnn2ncc(-c3ccnc(N(C)C)n3)c12	binding	–	1 µM	82
CN(C)c1ncnc(-c2ccc3nc(Nc4cc(CN5CCN(C(=O)CC(F)(F)F)CC5)ccn4)[nH]c3c2)c1Cl	cell-free assay	competition with immobilised ligand	1 µM	100
CN(C)c1nccc(-c2cnc3ncccn23)n1	binding	–	1 µM	91
O=C(Nc1ccc(Oc2ccc(F)cc2)cc1)N1CCc2ncccc2[C@H]1c1ccc(F)cc1	cell-free assay	competition with immobilised ligand	1 µM	93
O=C(NCCCN1CCOCC1)c1ccc(Nc2nccc(-c3cc4ccccc4s3)n2)cc1	binding	competition with immobilised ligand	1 µM	59
C[C@@H](c1ccc(-n2cnc3c(N)ncnc32)cc1)N1CCc2nn(C)c(Cc3ccccc3)c2C1=O	binding	competition with immobilised ligand	0.1 µM	25
COc1ncc2cc3ccccc3nc2c1C#N	cell-free assay	competition with immobilised ligand	5 µM	91
CN(C)c1ncc(F)c(-c2cnn3ncccc23)n1	binding	–	1 µM	82
O=c1nc(-c2ccccn2)sc2ccccc12	binding	competition with immobilised ligand	1 µM	100
O=C(c1ccc(Nc2ncc(Cl)c(-c3ccc(Cl)s3)n2)cc1)N1CCC(N2CCCC2)CC1	binding	competition with immobilised ligand	1 µM	38
CC1=C(C#N)[C@@H](c2ccc3[nH]nc(C)c3c2)C(C#N)=C(c2ccc(Cl)cc2)N1	cell-free assay	competition with immobilised ligand	1 µM	91.1
O=C(Nc1c[nH]nc1C(=O)NC1CCNCC1)c1cc(F)cc(F)c1	binding	competition with immobilised ligand	1 µM	97
CN(CCCC(F)(F)F)c1nccc(-c2cnn3ncccc23)n1	binding	–	1 µM	95
c1cncc(-c2cccc(Nc3nccc(NC4CCCCC4)n3)c2)c1	binding	competition with immobilised ligand	10 µM	45
CC1=C(C#N)C(c2ccc3c(c2)c(NC(=O)c2ccccc2C)nn3C)C(C#N)=C(C)N1	cell-free assay	competition with immobilised ligand	1 µM	99
C[C@H]1CCN(c2nccc(-c3cnn4ncccc34)n2)C1	binding	–	1 µM	75
COc1cc(-c2cn(C3CCc4c(F)cccc4N(CC(F)(F)F)C3=O)nn2)ccc1-n1cnc(C)c1 (stereo not shown)	cell-free assay	competition with immobilised ligand	1 µM	100
Nc1ncc2c(n1)-c1c([nH]c3ccc(C#CC4CC4)cc13)CCCC2	binding	competition with immobilised ligand	1 µM	91
Cc1cnc(Nc2ccc(C(=O)N3CCC(N4CCCC4)CC3)cc2)nc1-c1cc2ccccc2s1	binding	competition with immobilised ligand	1 µM	30
